Non-standard residues stand in square brackets, D forms with d. Residues, ends and D or L forms follow the SMILES beside them.
Test system: not listed separately
Test: Evaluated for inhibition of ET-1 induced Calcium channel [Ca+2]i in CHO-K1 cells transfected with the rat ETA-expression plasmid DNA at 10E-6M; range- 50-70%
Assay type: functional
Procedure, shortened: (§1)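 Rat ETA receptor plasmid transfected into CHO-K1 cells by lipofection. Cells preloaded with fura-2 AM, then stimulated with ET-1 at 10^-7 M. The rise in [Ca2+]i was read ratiometrically, with excitation at 340/380 nm and emission at 510 nm. The ET-1 response alone was set as 100%, and inhibition by compounds is expressed relative to it.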

SMILES	inhibition at 1 µM
CC1(c2cccc(O)c2)c2cc(C(=O)O)sc2C(=O)c2c1c1ccccc1n2Cc1ccccc1 (configuration not stated)	< 70%
COc1cccc(C2(C)c3cc(C(=O)O)sc3C(=O)c3c2c2ccccc2n3C)c1 (configuration not stated)	< 70%
CC1(c2ccc(OCC(=O)O)cc2)c2cc(C(=O)O)sc2C(=O)c2c1c1ccccc1n2Cc1ccccc1 (configuration not stated)	< 70%

Test system: not listed separately
Test: Evaluated for inhibition of ET-1 induced Calcium channel [Ca+2]i in CHO-K1 cells transfected with the rat ETA-expression plasmid DNA at 10E-6M
Assay type: functional
Procedure, shortened: as §1

SMILES	inhibition at 1 µM
Cn1c2c(c3ccccc31)C(C)(c1cccc(CC(=O)O)c1)c1cc(C(=O)O)sc1C2=O (configuration not stated)	> 75%
CC(C)C[C@@H]1NC(=O)[C@@H](C(C)C)NC(=O)[C@@H]2CCCN2C(=O)[C@@H](CC(=O)O)NC(=O)[C@@H](Cc2c[nH]c3ccccc23)NC1=O [BQ-123] (cyclo(L[dW][dD]P[dV]))	~60%
Cn1c2c(c3ccccc31)C(C)(c1cccc(CCCC(=O)O)c1)c1cc(C(=O)O)sc1C2=O (configuration not stated)	> 75%
Cn1c2c(c3ccccc31)C(C)(c1ccc(OCC(=O)O)cc1)c1cc(C(=O)O)sc1C2=O (configuration not stated)	> 75%
CC1(c2ccc(O)cc2)c2cc(C(=O)O)sc2C(=O)c2c1c1ccccc1n2Cc1ccccc1 (configuration not stated)	> 75%
Cn1c2c(c3ccccc31)C(C)(c1ccc(OCCCC(=O)O)cc1)c1cc(C(=O)O)sc1C2=O (configuration not stated)	> 75%

Test system: not listed separately
Test: Evaluated for inhibition of ET-1 induced Calcium channel [Ca+2]i in CHO-K1 cells transfected with the rat ETA-expression plasmid DNA
Assay type: functional, cell-based
Procedure, shortened: as §1

IC50	SMILES
~10 nM	CC1(c2ccc(O)cc2)c2cc(C(=O)O)sc2C(=O)c2c1c1ccccc1n2Cc1ccccc1 (configuration not stated)

Test system: not listed separately
Test: Evaluated for inhibition of ET-1 induced Calcium channel [Ca+2]i in CHO-K1 cells transfected with the rat ETA-expression plasmid DNA at 10 nM
Assay type: functional
Procedure, shortened: as §1

SMILES	inhibition at 0.01 µM
CCCOc1ccc2c(c1)[C@@H](c1ccc(OC)cc1OCC(=O)O)[C@H](C(=O)O)[C@H]2c1ccc2c(c1)OCO2 [SB-209670]	~85%

Test system: CHO-K1
Test: Evaluated for inhibition of ET-1 induced Calcium channel [Ca+2]i in CHO-K1 cells transfected with the rat ETA-expression plasmid DNA at 10E-6M; Low inhibition
Assay type: functional, cell-based
Procedure, shortened: as §1

SMILES	inhibition
COc1ccc(Cn2c3c(c4ccccc42)C(C)(c2ccccc2)c2cc(C(=O)O)sc2C3=O)cc1 (configuration not stated)	Weak inhibition
CC1(c2cccc(CC(=O)O)c2)c2cc(C(=O)O)sc2C(=O)c2c1c1ccccc1n2Cc1ccccc1 (configuration not stated)	Weak inhibition
COc1cccc(C2(C)c3cc(C(=O)O)sc3C(=O)c3c2c2ccccc2n3Cc2ccccc2)c1 (configuration not stated)	Weak inhibition
COc1ccc(C2(C)c3cc(C(=O)O)sc3C(=O)c3c2c2ccccc2n3Cc2ccccc2)cc1 (configuration not stated)	Weak inhibition
CC1(c2ccccc2)c2cc(C(=O)O)sc2C(=O)c2c1c1ccccc1n2Cc1ccc(OCC(=O)O)cc1 (configuration not stated)	Weak inhibition
CC1(c2ccccc2)c2cc(C(=O)O)sc2C(=O)c2c1c1ccccc1n2Cc1ccc(O)cc1 (configuration not stated)	Weak inhibition

From ChEMBL document CHEMBL1148428, “Carbazolothiophene-2-carboxylic acid derivatives as endothelin receptor antagonists” (Bioorg Med Chem Lett, 2004)
